Screening results as filed in PubChem.
PfGluPho inh = PfG6PD (Plasmodium falciparum) enzyme inhibition; PfGluPho enzyme, NADPH resazurin-diaphorase fluorescence; actives 0.78% (n = 350,000); inhibition, % at 20 µM; AID 504690;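 active = inhibition reaching at least a set limit at 20 µM in the primary screen, cut at about 59% in these data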
MC4R antag cAMP = human MC4R antagonism in cAMP assay | MC4R-expressing cells, MTII-stimulated cAMP, LANCE TR-FRET | inhibition, % at 6.5 µM | actives 0.48% (n = 360,000);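 active = inhibition above its plate's cutoff, the mean of tested wells on that plate plus 3 SD, cut at about 29% in these data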
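Material – human MC4R-expressing U2OS cells · Repeats – no replicates · Detection – TR-FRET with Eu-cAMP and labeled anti-cAMP, 671 nm · Times – compound 30 min, challenge 1 h, detection 1 h · Compound – single nominal compound dose of 6.5 µM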
MC4R barr agon = human MC4R agonism via beta-arrestin. U2OS MC4R beta-arrestin complementation, luminescence; percent of melanotan II response, DMSO zero. actives 0.98% (n = 360,000). activation, % at 8.9 µM. AID 540308;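 active = activation above a per-plate cutoff, the mean activation of sample wells on that plate plus 3 SD, cut at about 8% in these data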
B2AR ag = activates human beta-2 adrenergic receptor causing internalization. Am2.2-beta2AR cells, FAP receptor internalization, flow cytometry. response, % (test concentration not listed). actives 0.43% (n = 340,000). AID 504454;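 active = response above a set limit, near 3 SD of response in nonfluorescent compounds, cut at about 42% in these data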
ABHD5 PLIN5 PPI = ABHD5-PLIN5 protein interaction inhibition | Q00G26+Q8WTS1 | Split G. princeps luciferase complementation, luminescence, 4 h | inhibition, % at 4 µM | actives 0.78% (n = 360,000);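 active = inhibition above the mean inhibition across every tested compound plus 3 SD, cut at about 22% in these data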
Large screens that a line does not name were inactive. Only some compounds are listed: those with a hit (about 3% of all), similar ones and a draw of the others.

O=C1C(=O)c2cccnc2-c2ncccc21	ABHD5 PLIN5 PPI 101 (no result: PfGluPho inh, MC4R antag cAMP, MC4R barr agon, B2AR ag)
COc1cccc(N=c2oc3ccc(OC)cc3cc2-c2nc3ccccc3[nH]2)c1	MC4R barr agon 8.5
Cc1ccc(C(=O)N[C@H](C(=O)OCC(=O)NC2CCS(=O)(=O)C2)C(C)C)cc1 (some centres undefined)	none
Cc1ccc(Cn2c(=S)[nH]c3ccccc3c2=O)cc1	none
Cc1ccc(S(=O)(=O)N2CCC(C(=O)Nc3nnc(C4CCCC4)s3)CC2)cc1	none
CC(=O)Oc1ccc(C(c2ccc(OC(C)=O)cc2)c2ccccn2)cc1	MC4R barr agon 75.1
CCOc1cc(S(=O)(=O)Nc2ccc(CC)cc2)ccc1Cl	MC4R barr agon 9.4
CC(=O)c1ccccc1NC(=O)C1CCCN(C(=O)c2ccc(Cl)cc2)C1 (centres undefined)	none
CCCN(CCC)C(=O)c1ccc2c(=O)n(Cc3ccco3)c(=S)[nH]c2c1	none
COc1ccc(-n2nc(C#N)c(Cl)cc2=O)cc1	B2AR ag 90.5
Cc1csc(NC(=O)COc2ccc3c(C)cc(=O)oc3c2)n1	MC4R barr agon 9.4
NC(N)=N/N=C/c1ccc(OCc2ccccc2Cl)cc1	MC4R barr agon 22, B2AR ag 53
Cc1ccc2nc(-c3ccc(SCC(=O)Nc4nnc(C)s4)nc3)[nH]c2c1	MC4R barr agon 10.5
COc1cccc(/C=C/C(=O)OCC(=O)c2ccc3c(c2)NC(=O)CO3)c1	MC4R barr agon 8.5
CCc1ccc(N2CSC3=C(C#N)C(c4cccs4)CC(=O)N3C2)cc1 (centres undefined)	PfGluPho inh 62.4
COc1ccccc1CN(Cc1cc2cc(C)ccc2[nH]c1=O)Cc1nnnn1Cc1ccco1	none
CC(C)N(CCNCc1nnc(-c2ccccc2)o1)C(C)C	none
Nc1c(C(=O)NCc2ccc3c(c2)OCO3)nnn1CC(=O)Nc1ccc(Br)cc1	MC4R barr agon 15
COc1ccc2c(Cl)c(C(=O)OCC(=O)c3ccc4c(c3)NC(=O)CO4)sc2c1Cl	none
Cc1ccc(CC(=O)Nc2nnc(-c3ccc(F)cc3)o2)c(C)c1	none
Cc1cc(C)c(NC(=O)CCCn2c(=O)oc3ccccc32)c(C)c1	none
COc1cc2c(O)c3c(c(-c4ccc5c(c4)OCO5)c2cc1OC)C(=O)OC3	B2AR ag 45
CCOc1ccc(C(=O)CCC(=O)N(CC)CC(=O)NCc2ccc(Cl)cc2)cc1	none
Cc1ccc(-n2nc3ccc(NC(=O)c4cccc([N+](=O)[O-])c4C)cc3n2)cc1	MC4R barr agon 8.9
Cc1oc(C(C)(C)C)cc1C(=O)Nc1cccc(/C=C\C(=O)O)c1	ABHD5 PLIN5 PPI 22.7
Cc1ccc(CCNC(=O)c2sc3nc4n(c(=O)c3c2C)CCC4)cc1	none
C=CCn1c(=O)c2c(nc3n2CC(C)CN3Cc2ccccc2)n(C)c1=O (centres undefined)	none
O=CN1CCN(c2c([N+](=O)[O-])c(=O)oc3ccccc23)CC1	none
CN(c1ccccc1)S(=O)(=O)c1cccc(NS(=O)(=O)c2cccc(C(=O)O)c2)c1	ABHD5 PLIN5 PPI 22.0
Cc1cc(C)cc(OCC(=O)Nc2ccc(N3CCCCC3)cc2)c1	MC4R barr agon 8.8
COc1ccc(Cl)cc1Nc1nc(-c2sc(NC(=O)c3ccco3)nc2C)cs1	none
CCCCCCCNC(=O)C1(CC2CC(c3ccc(Cl)cc3)=NO2)CCN(C(=O)OC(C)(C)C)CC1 (centres undefined)	none
CC(=O)c1ccc(O[C@@H]2O[C@H](CO)[C@@H](O)[C@H](O)[C@H]2O)cc1	none (no result: MC4R antag cAMP, MC4R barr agon, B2AR ag, ABHD5 PLIN5 PPI)
N#CCC(=O)N/N=C/c1cn(Cc2ccc(Cl)c(Cl)c2)c2ccccc12	MC4R barr agon 20
Cc1ccc(Cl)cc1N1CCN(S(=O)(=O)c2ccc(-c3ccc(=O)[nH]n3)o2)CC1	none
Cc1ccc(N2C(=O)/C(=C\c3ccco3)SC2=S)cc1	MC4R barr agon 10.3
O=C(CSc1nnc(-c2c[nH]c3ccccc23)n1C1CC1)NC1CCS(=O)(=O)C1 (centres undefined)	none (no result: B2AR ag)
Cc1ccc(CC2C(=O)N(c3cc(Cl)ccn3)C(=O)C2C)cc1 (centres undefined)	none
C#CCOCCOCCOCCNc1nc(N2CCN(C(=O)Cn3cc(CCCCN)nn3)CC2)nc(N2CCN(C(=O)Cn3cc(CCCCN)nn3)CC2)n1	none
O=C(CO/N=C/c1ccccc1O)N1CCc2ccccc21	B2AR ag 72
O=S(=O)(Cc1cc(Cl)nc(-c2ccccc2)n1)c1ccccc1	none
O=C(NC(=S)Nc1ccc2oc(=O)ccc2c1)c1ccccc1F	MC4R barr agon 8.4
